# Experiments:
# P2Y purinoceptor 12 [1] = molecular target: T1, P2Y purinoceptor 12 (Homo sapiens, UniProt Q9H244); assay: Binding affinity to human recombinant P2Y12 receptor expressed in CHO cell membrane in presence of HSA and human AGP; type: cell membranes
# How it was run: (§1)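 Same 33P 2-MeSADP filtration binding on recombinant human P2Y12 CHO membranes (1 or 0.3 µg/well), room temperature, 1 h. Membranes were prepared with 5X HSA (1.75%) and 5X AGP (0.075%). Compounds were run as a seven-point threefold series from 10 µM, in triplicate. Fold shift is the Ki with added protein divided by the Ki without protein.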
# P2Y purinoceptor 12 [2] = molecular target: T1, P2Y purinoceptor 12; assay: Binding affinity to human recombinant P2Y12 receptor expressed on CHO cell membrane; type: cell membranes
# How it was run: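 Competition binding against 33P 2-MeSADP (added as a 1 nM solution) on membranes from CHO cells transfected with recombinant human P2Y12. Membranes were used at 10, 1 or 0.3 µg/well depending on method. Buffer contained 0.02% BSA, ascorbic acid and protease inhibitors. Cold 2-MeSADP (1.5 µM solution) served as control. Compounds were run as a seven-point threefold series from 10 µM, in triplicate. Plates were incubated 1 h at room temperature, then GF/B filtered and scintillation counted.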
# Homo sapiens = species: Homo sapiens; assay: Ratio of Ki for human recombinant P2Y12 in presence of HSA and AGP to Ki for human recombinant P2Y12; how it was run: as §1
# [3] = Antiplatelet aggregatory activity in human platelet rich plasma assessed as inhibition of ADP-induced platelet aggregation; type: functional
# How it was run: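 Human PRP was obtained by centrifuging whole blood at 200g for 15 min at room temperature, then adjusted to 300,000 platelets/µL with autologous platelet-poor plasma (2380g spin). Stirred PRP was mixed with compound, and aggregation was started with 20 µM ADP. Aggregation was read as the increase in light transmittance on a microplate spectrophotometer. Each concentration was run in duplicate.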
# T1 sequence (Q9H244 whole entry): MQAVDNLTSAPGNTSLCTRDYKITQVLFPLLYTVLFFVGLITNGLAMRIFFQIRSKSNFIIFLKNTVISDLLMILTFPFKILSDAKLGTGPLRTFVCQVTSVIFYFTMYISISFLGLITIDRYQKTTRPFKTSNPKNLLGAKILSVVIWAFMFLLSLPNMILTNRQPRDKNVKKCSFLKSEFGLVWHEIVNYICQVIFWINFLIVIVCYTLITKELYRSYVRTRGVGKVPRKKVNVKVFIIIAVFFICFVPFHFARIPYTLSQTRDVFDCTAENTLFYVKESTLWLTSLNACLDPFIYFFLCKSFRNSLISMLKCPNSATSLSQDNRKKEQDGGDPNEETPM
Ki (P2Y purinoceptor 12 [1]),Ki (P2Y purinoceptor 12 [2]),Ratio Ki (Homo sapiens),IC50 [3],Structure (SMILES)
0.593 µM,0.539 µM,1.1,25 µM,CCc1cc2c(N3CCN(C(=O)COc4ccccc4)CC3)nc(NC(=O)NCCC(=O)O)nc2s1
0.447 µM,0.191 µM,2.3,39 µM,CCc1cc2c(N3CCN(C(=O)COc4cccc(OC)c4)CC3)nc(NC(=O)NCCC(=O)O)nc2s1
–,0.66 µM,–,28 µM,CCc1cc2c(N3CCN(C(=O)Cc4ccccc4)CC3)ncnc2s1
0.075 µM,0.019 µM,4,11 µM,CCc1cc2c(N3CCN(C(=O)c4ccc(-c5ccccc5)cc4)CC3)nc(NC[C@@H](O)CO)nc2s1
0.231 µM,0.223 µM,1,16 µM,CCc1cc2c(N3CCN(C(=O)Cc4ccccc4)CC3)nc(NC(=O)NCCC(=O)O)nc2s1
0.046 µM,0.036 µM,1.3,4 µM,CCc1cc2c(N3CCN(C(=O)C(C)C)CC3)nc(NC(=O)NCCC(=O)O)nc2s1
0.367 µM,0.295 µM,1.2,16 µM,CCC(=O)N1CCN(c2nc(NC(=O)NCCC(=O)O)nc3sc(CC)cc23)CC1
0.38 µM,0.46 µM,0.8,38 µM,CCc1cc2c(N3CCN(C(C)=O)CC3)nc(NC(=O)NCCC(=O)O)nc2s1
0.163 µM,0.037 µM,4.4,21 µM,CCc1cc2c(N3CCN(C(=O)c4ccc(-c5ccccc5)cc4)CC3)nc(NCCO)nc2s1
–,–,–,18 µM,CCc1cc2c(N3CCN(C(=O)C(F)(F)F)CC3)ncnc2s1
0.241 µM,0.035 µM,7,37 µM,CCc1cc2c(N3CCN(C(=O)c4ccc(-c5ccccc5)cc4)CC3)nc(N3CCC(O)C3)nc2s1 (stereo not drawn)
1.81 µM,0.839 µM,2,> 100 µM,CCc1cc2c(N3CCN(C(=O)c4ccc(-c5ccccc5)cc4)CC3)nc(N3CCN(C(=O)C(F)(F)F)CC3)nc2s1
0.122 µM,–,15,57 µM,CCc1cc2c(N3CCN(C(=O)c4ccc(-c5ccccc5)cc4)CC3)nc(NCCC(=O)O)nc2s1
0.031 µM,0.005 µM,6,4 µM,CCc1cc2c(N3CCN(C(=O)c4ccc(-c5ccccc5)cc4)CC3)nc(N3C[C@@H](O)C[C@H]3C(=O)O)nc2s1
–,–,–,4 µM,CCc1cc2c(N3CCN(C(=O)CCCCOc4ccccc4)CC3)ncnc2s1
–,0.13 µM,–,1.25 µM,CCc1cc2c(N3CCN(C(=O)Oc4cccc5ccccc45)CC3)ncnc2s1

Ki (P2Y purinoceptor 12 [1]),Ki (P2Y purinoceptor 12 [2]),Ratio Ki (Homo sapiens),IC50 [3],Structure (SMILES)
0.14 µM,0.068 µM,2,34 µM,CCc1cc2c(N3CCN(C(=O)Cc4ccc(F)c(F)c4)CC3)nc(NC(=O)NCCC(=O)O)nc2s1
–,0.029 µM,–,7 µM,CCc1cc2c(N3CCN(C(=O)c4ccc(-c5ccccc5)cc4)CC3)ncnc2s1
0.203 µM,0.031 µM,6.5,73 µM,CCc1cc2c(N3CCN(C(=O)c4ccc(-c5ccccc5)cc4)CC3)nc(N3CCCC(C(N)=O)C3)nc2s1 (stereo not drawn)
–,2.99 µM,–,28 µM,CCc1cc2c(N3CCN(C(=O)CC(F)(F)F)CC3)ncnc2s1
0.783 µM,0.213 µM,3.7,86 µM,CCc1cc2c(N3CCN(C(=O)CCOc4ccccc4)CC3)nc(NC(=O)NCCC(=O)O)nc2s1
0.161 µM,0.037 µM,4.3,42 µM,CCc1cc2c(N3CCN(C(=O)c4ccc(-c5ccccc5)cn4)CC3)nc(NC(=O)NCCC(=O)O)nc2s1
0.441 µM,0.078 µM,5.6,56 µM,CCc1cc2c(N3CCN(C(=O)c4ccc(-c5ccccc5)cc4)CC3)nc(NCCCO)nc2s1
–,4.4 µM,–,–,CCc1cc2c(N3CCN(C(=O)c4ccccc4)CC3)ncnc2s1
0.021 µM,0.004 µM,5,3 µM,CCc1cc2c(N3CCN(C(=O)c4ccc(-c5ccccc5)cc4)CC3)nc(N3[C@@H](C(N)=O)CC[C@H]3C(N)=O)nc2s1
0.172 µM,0.177 µM,1,18 µM,CCc1cc2c(N3CCN(C(=O)CC(F)(F)F)CC3)nc(NC(=O)NCCC(=O)O)nc2s1
0.397 µM,0.41 µM,1,45 µM,CCc1cc2c(N3CCN(C(=O)c4ccc(-c5ccccc5)cc4)CC3)nc(N3CCNCC3)nc2s1
0.01 µM,–,3.3,5 µM,CCc1cc2c(N3CCN(C(=O)c4ccc(-c5ccccc5)cc4)CC3)nc(NC(=O)NCCC(=O)O)nc2s1
–,2.1 µM,–,8 µM,CCc1cc2c(N3CCN(C(=O)CC(C)C)CC3)ncnc2s1
0.297 µM,0.027 µM,11,30 µM,CCc1cc2c(N3CCN(C(=O)c4ccc(-c5ccccc5)cc4)CC3)nc(N3CC(O)C3)nc2s1
0.325 µM,0.24 µM,1.3,40 µM,CCc1cc2c(N3CCN(C(=O)c4ccc(-c5ccccc5)cc4)CC3)nc(N3CCC(N)CC3)nc2s1

# Reference: ChEMBL document CHEMBL1156059, “Thienopyrimidine-based P2Y12 platelet aggregation inhibitors” (Bioorg Med Chem Lett, 2009)
